Compound activity as filed in PubChem.
hERG protect – shields human hERG channel from block by proarrhythmic agents; Q12809; CHO-hERG, FluxOR thallium flux, dofetilide IC70 present; activation (rescue from dofetilide block), less the hit threshold, % at 10 µM; 310,000 tested, 0.51% active; AID 1511;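 active means activation above the mean of controls blocked by dofetilide plus 5 SD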;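 further: thallium influx through hERG after potassium depolarization seen as dye fluorescence rise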
KCNQ1 block – inhibitors of human KCNQ1 potassium channel; AID 2642; 310,000 tested, 1.3% active; P51787; B-score at 10 µM; CHO-K1 KCNQ1, FluxOR thallium flux fluorescence; stronger effect = higher value;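 active means compounds whose thallium flux B-score, printed positive for inhibition, exceeds three library SD while starting fluorescence stays within three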;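 further: channel opened by potassium depolarization with thallium stimulus after 20 min compound exposure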
KCNK3 block – human KCNK3 channel inhibition, primary screen; O14649; CHO-KCNK3 thallium flux, FluxOR fluorescence; stronger effect = lower value; B-score at 10 µM; 340,000 tested, 0.84% active; AID 602410;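 active means B-score under library mean minus 4 SD, starting fluorescence ratio at most library mean plus 5 SD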;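 further: more negative B-score means stronger inhibition of thallium flux through KCNK3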
KCNK9 inh – blocks the human KCNK9 two-pore domain potassium channel | B-score at 10 µM | 310,000 tested, 1.2% active | Q9NPC2 | HEK293 KCNK9, FluxOR thallium flux fluorescence; stronger effect = lower value;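 active means ratio B-score over 3 SD below the library mean, with starting fluorescence within 5 SD of its mean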;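 further: negative B-score means less thallium flux so channel inhibition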
KCNQ1 act – potentiates or activates the human KCNQ1 potassium channel; AID 2648; B-score at 10 µM; 310,000 tested, 0.35% active; CHO-K1 KCNQ1, thallium flux FluxOR fluorescence; stronger effect = higher value;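 active means fluorescence ratio B-score, a plate-corrected score, at least three library SD, with initial intensity B-score within 5 SD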
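System: CHO-K1 cells stably expressing KCNQ1 / Medium: assay buffer for compound exposure, DMSO matched across wells / Reagent: thallium- and potassium-containing depolarizing buffer / Compound: one concentration, matched DMSO / Incubation: 20 min compound pretreatment at room temperature / Measured by: kinetic FluxOR fluorescence, 10 s baseline plus 110 s post-stimulus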
KCC2 mod – modulators of human KCC2 chloride dependent transport; Q9H2X9; 190,000 tested, 2.2% active; B-score of Tl+ flux slope (higher = more flux/activation; lower = inhibition) at 10 µM; KCC2 cells, thallium flux FluoZin-2 fluorescence;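 active means thallium flux slope and its plate-corrected score both differing from the plate sample mean at a set confidence after two filtering rounds, in either direction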;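 further: slope of fluorescence scaled to starting intensity during 10 to 20 s after thallium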
Target sequence (Q9H2X9 whole entry, looked up): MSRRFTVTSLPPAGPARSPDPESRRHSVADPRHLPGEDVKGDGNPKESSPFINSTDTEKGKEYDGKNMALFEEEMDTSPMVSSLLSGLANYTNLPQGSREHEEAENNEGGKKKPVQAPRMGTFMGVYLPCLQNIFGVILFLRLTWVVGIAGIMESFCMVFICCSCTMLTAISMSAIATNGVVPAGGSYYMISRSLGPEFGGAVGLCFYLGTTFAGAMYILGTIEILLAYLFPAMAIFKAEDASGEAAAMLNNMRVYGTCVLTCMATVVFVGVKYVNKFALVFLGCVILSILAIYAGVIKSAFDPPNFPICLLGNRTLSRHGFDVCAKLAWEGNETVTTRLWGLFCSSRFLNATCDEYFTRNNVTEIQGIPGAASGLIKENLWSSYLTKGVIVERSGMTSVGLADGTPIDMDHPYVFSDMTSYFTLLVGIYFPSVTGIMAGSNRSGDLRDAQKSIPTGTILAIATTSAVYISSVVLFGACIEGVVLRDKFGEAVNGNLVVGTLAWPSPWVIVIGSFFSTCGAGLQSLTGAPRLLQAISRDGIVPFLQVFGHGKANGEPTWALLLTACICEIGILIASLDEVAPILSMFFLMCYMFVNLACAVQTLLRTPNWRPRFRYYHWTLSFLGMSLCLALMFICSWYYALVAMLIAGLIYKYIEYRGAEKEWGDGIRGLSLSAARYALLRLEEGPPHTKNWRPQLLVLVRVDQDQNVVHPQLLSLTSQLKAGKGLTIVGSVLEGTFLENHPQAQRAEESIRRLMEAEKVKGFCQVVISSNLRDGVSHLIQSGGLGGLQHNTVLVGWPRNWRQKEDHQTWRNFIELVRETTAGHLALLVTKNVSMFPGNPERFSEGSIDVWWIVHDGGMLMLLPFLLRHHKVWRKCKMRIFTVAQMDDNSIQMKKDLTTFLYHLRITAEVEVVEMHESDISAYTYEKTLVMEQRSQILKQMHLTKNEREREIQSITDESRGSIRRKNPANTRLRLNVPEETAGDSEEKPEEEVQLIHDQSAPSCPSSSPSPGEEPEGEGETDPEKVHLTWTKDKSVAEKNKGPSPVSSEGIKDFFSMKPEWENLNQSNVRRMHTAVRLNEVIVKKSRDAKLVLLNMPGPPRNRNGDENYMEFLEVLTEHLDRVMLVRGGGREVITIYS
KCNK9 inh conf – confirmation of human KCNK9 potassium channel inhibitors. shares compounds with KCNK9 inh. HEK293 KCNK9 cells, FluxOR thallium flux fluorescence. inhibition, % at 10 µM. 4,900 tested, 43% active. AID 492992;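 active means thallium signal inhibited by more than 5 SD of the compound-free buffer control wells, on both duplicate plates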;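 further: 0% = assay buffer control wells without compound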
Kir2-1 spec – tests whether KCNK9 modulators also affect mouse Kir2.1 | inhibition, % at 10 µM | shares compounds with KCNK9 inh | AID 492993 | 4,900 tested, 4% active | Kir2.1 cells, FluxOR thallium flux fluorescence;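 active means thallium signal drop more than 5 SD beyond the mean of the no-compound control wells, seen in both duplicate plates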;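 further: signal is fluorescence rise after thallium addition divided by baseline fluorescence; plate controls were assay buffer only for no effect and full block by chlorpromazine control for full effect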
HEK293 Tl ctr – non-induced cell nonspecific activity of KCNK9 modulators. shares compounds with KCNK9 inh. non-induced KCNK9-HEK293, FluxOR thallium flux. inhibition, % at 10 µM. 4,900 tested, 40% active. AID 492997;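 active means thallium signal drop beyond 5 SD of the untreated control mean, on both duplicate plates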;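 further: plate controls were buffer only IC0 wells for no effect and SID17386958 at its maximal inhibitory level for full effect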
* marks the source's active call; other numbers are inactive results; i = inactive; . = no result given. Sampled rows, rich in hits. Any-hit rate of the full collection: about 4.1%.

SMILES	hERG protect	KCNQ1 block	KCNK3 block	KCNK9 inh	KCNQ1 act	KCC2 mod	KCNK9 inh conf	Kir2-1 spec	HEK293 Tl ctr
COc1ccccc1NC(=O)c1oc2ccccc2c1NC(=O)c1cc(OC)c(OC)c(OC)c1	-5.0	i	i	i	i	0.427	.	.	.
CCN(CC(=O)Nc1c(F)cccc1F)C(=O)c1ccc(C2SCCS2)cc1	-14.4	i	i	i	i	.	.	.	.
Cc1cccc2c1NC(=O)C21OCC(CO)([N+](=O)[O-])CO1 (stereo not drawn)	-1.4	i	i	i	i	.	.	.	.
OC1CCC(NC(=S)Nc2ccc(SC(F)F)cc2)CC1 (stereo not drawn)	-6.0	i	i	i	i	-0.00462	.	.	.
COc1ccc2c(c1)/C(=N/OC(=O)c1cccs1)CCC2	-11.6	i	i	-12*	i	1.65	i	i	i
Cc1ccc(-c2noc(CSc3nnc(Cc4ccccc4)n3-c3ccc(Cl)cc3)n2)cc1	-9.9	i	i	i	i	.	i	i	31.0%*
Cc1ccc(-c2nnc(-c3ccc(NC(=O)Cc4cccs4)cc3)o2)cc1	-0.2	i	i	i	i	.	.	.	.
Cc1cc(C=NCCO)c(C)n1-c1cc(Cl)ccc1Cl	-12.1	i	i	i	i	-0.208	.	.	.
O=C(NC(=S)Nc1cccnc1Cl)c1ccc(Cl)cc1	-2.9	i	i	i	i	.	.	.	.
CC1=NN(C(=O)c2ccc(Cl)cc2)C(O)(c2ccccc2)C1 (stereo not drawn)	1.0	i	i	i	i	.	.	.	.
O=C1C(Cc2ccccc2)Nc2ncnc(N3CCc4ccccc4C3)c2N1Cc1ccc(Cl)cc1 (stereo not drawn)	-10.9	i	i	-10.1*	i	.	45.5%*	i	36.0%*
C[C@@H](C(=O)NCc1ccccc1)[C@H]1C[C@]1(C)[C@H](NC(=O)OCc1ccccc1)c1ccccc1	-7.8	i	i	-9.18*	i	0.333	49.0%*	i	i
O=C(NCCc1ccccc1)c1oc2ccccc2c1COc1ccccc1	-13.7	6*	i	i	i	-0.122	i	i	i
O=C(COC(=O)c1cccc(S(=O)(=O)N2CCCC2)c1)Nc1ccccc1C(F)(F)F	.	.	i	.	.	.	.	.	.
CC1=NNC(=O)/C1=C\c1cn(-c2ccccc2)nc1-c1ccc(Cl)cc1	-7.6	i	i	i	i	0.239	i	i	i
Cc1ccc(C)c(N=C2CCCN2Cc2ccccc2)c1C#N	-12.9	i	i	-8.9*	i	-0.7	i	i	36.0%*
O=[N+]([O-])c1ccc(CNc2ccc(Cl)cc2)s1	-9.5	i	i	i	i	.	.	.	.
COc1ccc(CC(=O)Nc2ccc(S(=O)(=O)Nc3ncccn3)cc2)cc1OC	-14.2	i	i	i	i	-0.0771	.	.	.
Cc1cccc(/C=C2/C(=O)/C(=C/c3ccccc3C)C3CCC2N3C)c1 (stereo not drawn)	-7.8	i	i	i	i	1.36	i	i	i
CCCCSc1nc(SCC(=O)NCc2ccco2)c2c3c(sc2n1)COC(C)(CC)C3 (stereo not drawn)	-21.3	i	i	i	i	.	i	i	i
CCOc1ccc2[nH]c(=O)c(CN(CCc3ccccc3)C(=O)N3CCCC3)cc2c1	-11.2	i	i	i	i	0.235	i	i	i
COc1cccc(C=Nc2ccc(N3CCOCC3)cc2)c1O	0.0	i	i	i	i	.	.	.	.
CCn1c(C)nc2cc(C(=O)NNC(=O)c3ccc(C)cc3)ccc21	.	.	i	.	.	.	.	.	.
O=C(C1CC(c2cccc(Br)c2)=NO1)N1CCc2ccccc2C1 (stereo not drawn)	-8.8	i	i	i	i	-2.49	i	i	i
O=C(/C=C/c1cccs1)Nc1nc(-c2ccccc2)cs1	-14.9	i	i	i	i	.	.	.	.
SMILES	hERG protect	KCNQ1 block	KCNK3 block	KCNK9 inh	KCNQ1 act	KCC2 mod	KCNK9 inh conf	Kir2-1 spec	HEK293 Tl ctr
[O-][n+]1onc2c3ccnnc3ccc21	-6.9	i	i	i	i	1.03	.	.	.
CCCC(Oc1ccc(Br)cc1)c1nc2c3cc(OC)c(OC)cc3nc(=S)n2[nH]1 (stereo not drawn)	-14.3	i	i	i	i	-2.92	i	i	i
CCCCNC(=O)C(C#N)c1nc2ccccc2nc1N1CCCC1 (stereo not drawn)	-6.1	i	.	i	i	i	.	.	.
O=C(CSCc1ccc(Br)cc1)NCCc1ccccc1	-9.0	i	i	i	i	.	i	i	i
CCCCn1c(SCc2nc(N)nc(Nc3ccccc3C)n2)nc2ccccc2c1=O	-3.9	i	i	-9.46*	i	1.06	39.5%*	i	i
O=C(CSCc1ccc(Cl)cc1)NCCSCc1ccco1	-10.6	i	i	i	i	-1.66	i	i	i
Cc1ccc(S(=O)(=O)CCC(=O)NCCc2ccc(Cl)cc2)cc1	-10.7	i	i	i	i	.	.	.	.
Cc1ccc([N+](=O)[O-])c(OCCN2CCC(Cc3ccccc3)CC2)c1	-29.0	i	i	i	i	-2.26	i	i	i
CCCCC(CC)C(=O)NCCCN1CCN(CCCNC(=O)C(CC)CCCC)CC1 (stereo not drawn)	-4.3	i	i	i	i	1.92	.	.	.
Cc1cccc(Nc2nc(NCc3ccco3)nc(N)c2[N+](=O)[O-])c1	-8.8	i	i	i	i	0.901	.	.	.
CC(Oc1ccccc1)C(=O)N=C1SC2CS(=O)(=O)CC2N1c1ccc(F)cc1 (stereo not drawn)	-3.2	i	i	i	i	.	.	.	.
CCN1CCN(c2ccc(S(=O)(=O)N3CCOCC3)cc2NC(=O)/C=C/c2cccc(OC)c2OC)CC1	-11.4	i	i	i	i	.	.	.	.
COc1cccc(-c2cc(C(F)(F)F)n3nc(C(=O)N4CCCCC4c4cccnc4)cc3n2)c1 (stereo not drawn)	-11.3	i	i	-8.1*	i	-0.438	42.0%*	i	i
NC(=O)CN1C(=O)C(=O)N(Cc2cccc(Cl)c2)C1=O	1.1	i	i	i	i	.	.	.	.
O/N=C/Cc1[nH]c2ccccc2c1-c1ccccc1	-6.0	i	i	-9.06*	i	.	47.0%*	i	i
Cc1ccc(N(CC(=O)NCc2ccccc2)S(=O)(=O)c2c(C)noc2C)cc1	-7.6	i	i	i	i	.	.	.	.
Cc1ccccc1Nc1scc(-c2ccc(Cl)cc2)[n+]1-c1ccccc1C	-17.2	i	i	-8.37*	i	-0.411	62.5%*	i	i
